Experimental data published in ChEMBL document CHEMBL5030525, “Design, synthesis and antitumor activity evaluation of trifluoromethyl-substituted pyrimidine derivatives” (Bioorg Med Chem Lett, 2021).

Key:
[1] = system: PC-3; experiment: Antiproliferative activity against human PC-3 cells assessed as inhibition of cell growth measured after 72 hrs by MTT assay; assay type: functional, cell-based; conditions: PC-3, 72 h
How it was run: (§1)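 Cells in log phase were seeded at 3000–5000 per well and cultured 24 h at 37 °C, then exposed to a range of compound concentrations in fresh medium for 72 h. MTT was added and incubated 4 h at 37 °C, formazan was dissolved in DMSO, and absorbance was read at 490 nm. IC50 was taken from survival rate, as mean ± SD of three independent experiments. Stocks were 10 mM in DMSO.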

[2] = system: MGC-803; experiment: Antiproliferative activity against human MGC-803 cells assessed as inhibition of cell growth measured after 72 hrs by MTT assay; assay type: functional, cell-based; conditions: MGC-803, 72 h; how it was run: as §1
[3] = system: MCF7; experiment: Antiproliferative activity against human MCF7 cells assessed as inhibition of cell growth measured after 72 hrs by MTT assay; assay type: functional, cell-based; conditions: MCF7, 72 h; how it was run: as §1
[4] = system: NCI-H1975; experiment: Antiproliferative activity against human NCI-H1975 cells assessed as inhibition of cell growth measured after 72 hrs by MTT assay; assay type: functional, cell-based; conditions: NCI-H1975, 72 h; how it was run: as §1
[5] = system: GES1; experiment: Cytotoxicity against human GES1 cells assessed as reduction in cell viability measured after 72 hrs by MTT assay; assay type: cell-based; conditions: GES1, 72 h; how it was run: as §1
[6] = Selectivity index, ratio of IC50 for cytotoxicity against human GES1 cells to IC50 for antiproliferative activity against human NCI-H1975 cells; assay type: toxicity, cell-based; conditions: GES1 cells versus NCI-H1975 cells, read-out: Ratio IC50
How it was run: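 Ratio of GES-1 IC50 to H1975 IC50. Both came from the 72 h MTT assay, with IC50 as the mean ± SD of three separate experiments.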

Compound | IC50 [1] [µM] | IC50 [2] [µM] | IC50 [3] [µM] | IC50 [4] [µM] | IC50 [5] [µM] | selectivity ratio [6]
Cc1nnc(Sc2cc(C(F)(F)F)nc(SCc3ccc(C(F)(F)F)cc3)n2)s1 | > 50 | 11.4 | > 50 | 3.06 | – | –
C=CC(=O)Nc1cccc(Nc2cc(C(F)(F)F)nc(SCc3ccc(F)cc3)n2)c1 | 9.22 | 9.25 | 14.9 | 10.1 | – | –
C=CC(=O)Nc1cccc(Nc2cc(C(F)(F)F)nc(SCc3cccc(C)c3)n2)c1 | 9.05 | 12.6 | 26.7 | 13.2 | – | –
FC(F)(F)c1ccc(CSc2nc(N3CCN(c4ccccc4)CC3)cc(C(F)(F)F)n2)cc1 | 42.7 | 35.2 | > 50 | > 50 | – | –
C=CC(=O)Nc1cccc(Nc2cc(C(F)(F)F)nc(SCc3ccccc3C)n2)c1 | 15.1 | 18.2 | 33.6 | 14.6 | – | –
C=CC(=O)Nc1cccc(Nc2cc(C(F)(F)F)nc(SCc3cccc(OC)c3)n2)c1 | 11.5 | 32.4 | 8.91 | 9.45 | – | –
CC(C)(C)OC(=O)N1CCN(c2cc(C(F)(F)F)nc(SCc3ccc(C(F)(F)F)cc3)n2)CC1 | 40.6 | 22.2 | > 50 | > 50 | – | –
FC(F)(F)c1ccc(CSc2nc(N3CCOCC3)cc(C(F)(F)F)n2)cc1 | 40.8 | > 50 | > 50 | > 50 | – | –
C=CC(=O)Nc1cccc(Nc2cc(C(F)(F)F)nc(SCc3ccccc3C(F)(F)F)n2)c1 | 7.96 | 26.6 | 17.2 | 6.55 | – | –
C=CC(=O)Nc1cccc(Nc2cc(C(F)(F)F)nc(SCc3ccc(Br)cc3)n2)c1 | 6.32 | 29.4 | 11.7 | 6.44 | – | –
C=CC(=O)Nc1cccc(Nc2cc(C(F)(F)F)nc(SCC3CCCCC3)n2)c1 | 12.5 | 34.1 | 11.2 | 18 | – | –
FC(F)(F)c1ccc(CSc2nc(Sc3ncc(-c4ccncc4)s3)cc(C(F)(F)F)n2)cc1 | 7.35 | 5.77 | 10.1 | 16.7 | – | –
C=CC(=O)Nc1cccc(Nc2cc(C(F)(F)F)nc(SCc3c(Cl)cccc3Cl)n2)c1 | 14.6 | 34.7 | 9.66 | 9.03 | – | –
C=CC(=O)Nc1cccc(Nc2cc(C(F)(F)F)nc(SCc3cccc(Br)c3)n2)c1 | 7.44 | 22.8 | 14.3 | 7.44 | – | –
FC(F)(F)c1ccc(CSc2nc(N3CCSCC3)cc(C(F)(F)F)n2)cc1 | 46.8 | 44 | > 50 | > 50 | – | –
COc1cc(Nc2cc(C(F)(F)F)nc(SCc3ccc(C(F)(F)F)cc3)n2)cc(OC)c1OC | 19.5 | 15.5 | 10.9 | 9.92 | – | –
C=CC(=O)Nc1cccc(Nc2cc(C(F)(F)F)nc(SCc3cccc(F)c3)n2)c1 | 8.57 | 7.14 | 23 | 13.7 | – | –
FC(F)(F)c1ccc(CSc2nc(N3CCNCC3)cc(C(F)(F)F)n2)cc1 | 15.9 | 5.87 | 10.7 | 6.21 | – | –
Cc1ccc(Nc2cc(C(F)(F)F)nc(SCc3ccc(C(F)(F)F)cc3)n2)cc1 | 16.5 | 32.3 | > 50 | 20.6 | – | –
C=CC(=O)Nc1cccc(Nc2cc(C(F)(F)F)nc(SCc3ccccc3Br)n2)c1 | 8.17 | 30.9 | 20.2 | 9.62 | – | –
C=CC(=O)Nc1cccc(Nc2cc(C(F)(F)F)nc(SCC3CCOCC3)n2)c1 | 8.96 | 28.3 | 17.7 | 16.3 | – | –
Cc1csc(Sc2cc(C(F)(F)F)nc(SCc3ccc(C(F)(F)F)cc3)n2)n1 | 12 | 21.3 | 14.5 | 5.84 | – | –
C=CC(=O)Nc1cccc(Nc2cc(C(F)(F)F)nc(SCc3cccc(Cl)c3)n2)c1 | 10.5 | 35.2 | 10.1 | 14.8 | – | –
COc1ccc(Nc2cc(C(F)(F)F)nc(SCc3ccc(C(F)(F)F)cc3)n2)cn1 | 23.8 | 12.2 | 36.9 | 6.32 | – | –
C=CC(=O)Nc1cccc(Nc2cc(C(F)(F)F)nc(SCc3cnc(Cl)s3)n2)c1 | 11.5 | 38.3 | 10.7 | 10.9 | – | –
C=CC(=O)Nc1cccc(Nc2cc(C(F)(F)F)nc(SCc3ccc(Cl)cc3Cl)n2)c1 | 6.66 | 18.6 | 6.25 | 15.3 | – | –

Compound | IC50 [1] [µM] | IC50 [2] [µM] | IC50 [3] [µM] | IC50 [4] [µM] | IC50 [5] [µM] | selectivity ratio [6]
FC(F)(F)c1ccc(CSc2nc(Sc3nnnn3-c3ccccc3)cc(C(F)(F)F)n2)cc1 | 45.3 | 12.4 | 39.5 | 24.3 | – | –
C=CC(=O)Nc1cccc(Nc2cc(C(F)(F)F)nc(SCc3ccccc3Cl)n2)c1 | 13.6 | 28.4 | 11.8 | 13.1 | – | –
FC(F)(F)c1ccc(CSc2nc(Nc3nnn[nH]3)cc(C(F)(F)F)n2)cc1 | > 50 | > 50 | > 50 | > 50 | – | –
Fc1ccc(Nc2cc(C(F)(F)F)nc(SCc3ccc(C(F)(F)F)cc3)n2)cc1 | 14.1 | 19.2 | > 50 | 17.4 | – | –
FC(F)(F)c1ccc(CSc2nc(N3CCN(c4ccccn4)CC3)cc(C(F)(F)F)n2)cc1 | > 50 | 23.5 | > 50 | 17.4 | – | –
C=CC(=O)Nc1cccc(Nc2cc(C(F)(F)F)nc(SCc3ccc(C(F)(F)F)cc3)n2)c1 | 5.65 | 9.8 | 7.08 | 4.77 | 31.5 | 6.6
C=CC(=O)Nc1cccc(Nc2cc(C(F)(F)F)nc(SCc3cccc(C(F)(F)F)c3)n2)c1 | 5.92 | 18.7 | 12.4 | 5.07 | – | –
C=CC(=O)Nc1cccc(Nc2cc(C(F)(F)F)nc(SCc3ccccc3)n2)c1 | 14.2 | 22.3 | 19.1 | 21.9 | – | –
C=CC(=O)Nc1cccc(Nc2cc(C(F)(F)F)nc(SCc3ccc(OC)cc3)n2)c1 | 15.8 | 15.1 | 7.59 | 10.2 | – | –
Nc1cccc(Nc2cc(C(F)(F)F)nc(SCc3ccc(C(F)(F)F)cc3)n2)c1 | 23.2 | 8.97 | 13.5 | 23.6 | – | –
C=CC(=O)Nc1cccc(Nc2cc(C(F)(F)F)nc(SCc3ccccc3F)n2)c1 | 8.67 | 13.4 | 31.1 | 15.4 | – | –
FC(F)(F)c1ccc(CSc2nc(Nc3ccc(Cl)cc3Cl)cc(C(F)(F)F)n2)cc1 | 29.6 | 35.5 | > 50 | 33.5 | – | –
C=CC(=O)Nc1cccc(Nc2cc(C(F)(F)F)nc(SCc3ccc(C)cc3)n2)c1 | 17.8 | 18.5 | 25.7 | 15 | – | –
Fc1ccc(Nc2cc(C(F)(F)F)nc(SCc3ccc(C(F)(F)F)cc3)n2)cc1Cl | 35 | 41.4 | > 50 | 22.1 | – | –
FC(F)(F)c1ccc(CSc2nc(Sc3ncccn3)cc(C(F)(F)F)n2)cc1 | > 50 | 28.6 | > 50 | 14 | – | –
FC(F)(F)c1ccc(CSc2nc(N3CCN(c4ncccn4)CC3)cc(C(F)(F)F)n2)cc1 | > 50 | 35.2 | > 50 | 18.3 | – | –
COc1ccc(Nc2cc(C(F)(F)F)nc(SCc3ccc(C(F)(F)F)cc3)n2)cc1 | 35.3 | 8.7 | 22.2 | 13.8 | – | –
CN1CCN(c2cc(C(F)(F)F)nc(SCc3ccc(C(F)(F)F)cc3)n2)CC1 | 34.7 | 15.8 | 30.2 | 23.9 | – | –
C=CC(=O)Nc1cccc(Nc2cc(C(F)(F)F)nc(SCc3ccccc3OC)n2)c1 | 9.96 | 32.7 | 22 | 6.5 | – | –
FC(F)(F)c1ccc(CSc2nc(Sc3ccccn3)cc(C(F)(F)F)n2)cc1 | 25.2 | > 50 | 43.2 | 23.9 | – | –
C=CC(=O)Nc1cccc(Nc2cc(C(F)(F)F)nc(SCC3CCCO3)n2)c1 (stereo unspecified) | 12.9 | 37.2 | 18.3 | 17.6 | – | –
C=CC(=O)Nc1cccc(Nc2cc(C(F)(F)F)nc(SCc3ccc(Cl)cc3)n2)c1 | 9.99 | 29.3 | 15.8 | 11.7 | – | –
CCN1CCN(c2cc(C(F)(F)F)nc(SCc3ccc(C(F)(F)F)cc3)n2)CC1 | 27.2 | 25.6 | 22 | 15 | – | –
FC(F)(F)c1ccc(CSc2nc(SC3=NCCS3)cc(C(F)(F)F)n2)cc1 | 40.6 | 24.5 | 44.9 | 24.2 | – | –
C=CC(=O)Nc1cccc(Nc2cc(C(F)(F)F)nc(SCC3CC3)n2)c1 | 12.6 | 38.7 | 14.2 | 19.2 | – | –
